Data reported in ChEMBL document CHEMBL3351657, “γ-Hydroxyethyl piperidine iminosugar and N-alkylated derivatives: a study of their activity as glycosidase inhibitors and as immunosuppressive agents” (Bioorg Med Chem, 2014).

Tests used:
[1] = tested on: B cell; experiment: Immunosuppressive activity in CPG oligonucleotide-induced human B cells assessed as inhibition of IgG production by immune assay; type: functional, cell-based
Method in brief: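 Human B cells stimulated with CpG oligonucleotide and cultured with compound for 7 days at 37 °C, 5% CO₂. IgG concentration in supernatants then measured by immunoassay.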

[2] = tested on: Jurkat; experiment: Cytotoxicity against human Jurkat cells assessed as cell viability after 3 hrs by WST1 assay; type: functional, cell-based; conditions: 48 h, in the assay text read “after 48 hrs” for “after 3 hrs”
Method in brief: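 Jurkat cells in exponential growth seeded at 50 × 10³ per 200 µl complete medium, with compound dilution added (20 µl) and incubated 48 h at 37 °C, 5% CO₂. Untreated cells set maximum viability and 1% Triton X-100 (last 15 min) set minimum. After a further 3 h at 37 °C, optical density read at 450 nm.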

[3] = target: alpha-mannosidase (Canavalia ensiformis); experiment: Inhibition of jack bean alpha-mannosidase using p-nitrophenyl-alpha-D-mannopyranoside substrate incubated for 10 mins by UV spectrophotometry
[4] = tested on: PBMC; experiment: Immunosuppressive activity in human PBMC assessed as inhibition of cell proliferation using (methyl-3H)thymidine by mixed lymphocyte reaction assay; type: functional, cell-based
Method in brief: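 PBMCs at 1.2 × 10⁶ cells/ml in RPMI-1640 with 10% heat-inactivated FCS and antibiotics. 100 µl of each cell suspension mixed with 20 µl diluted compound and cultured 6 days at 37 °C, 5% CO₂. 1 µCi (methyl-³H)thymidine per well added for the last 18 h. Cells harvested on glass filters and cpm counted by liquid scintillation.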

[5] = Inhibition of alpha-glucosidase (unknown origin) using p-nitrophenyl-alpha-D-glucopyranoside substrate incubated for 10 mins by UV spectrophotometry
Method in brief: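 α-Glucosidase (0.1 unit/ml) preincubated with compound 1 h at 37 °C. Reaction started with 10 mM p-nitrophenyl substrate in 100 mM phosphate buffer pH 6.8, run 10 min at 37 °C, and stopped with 0.1 M Na₂CO₃.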

[6] = Inhibition of alpha-galactosidase (unknown origin) using p-nitrophenyl-alpha-D-galactopyranoside substrate incubated for 10 mins by UV spectrophotometry
Method in brief: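 α-Galactosidase (0.1 unit/ml) preincubated with compound 1 h at 37 °C. Substrate added in 200 mM sodium acetate buffer, reaction run 10 min at 37 °C, and stopped with 200 mM borate buffer pH 9.8.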

| IC50 [1] | IC50 [3] | IC50 ([5]; read-out: IC50) | IC50 [6] | IC50 ([6]; read-out: IC50) | IC50 [5] | Compound | IC50 [2] | IC50 [4] |
| --- | --- | --- | --- | --- | --- | --- | --- | --- |
| > 50 µM | 1830 µM | 418 µM | Not Active |  |  | OCCC1(O)[C@H](O)CNC[C@@H]1O (stereo partly specified) | > 10 µM | > 10 µM |
| > 50 µM | 252 µM | 360 µM |  | 167 µM |  | CCCCN1C[C@@H](O)C(O)(CCO)[C@@H](O)C1 (stereo partly specified) | > 10 µM | > 10 µM |
| > 50 µM | 183 µM |  |  | 315 µM | Not Active | CCCCCCN1C[C@@H](O)C(O)(CCO)[C@@H](O)C1 (stereo partly specified) | > 10 µM | > 10 µM |
| > 50 µM |  |  | Not Active |  | Not Active | CCCCCCCCN1C[C@@H](O)C(O)(CCO)[C@@H](O)C1 (stereo partly specified) | > 10 µM | > 10 µM |
| 15 µM |  |  | Not Active |  | Not Active | CCCCCCCCCCN1C[C@@H](O)C(O)(CCO)[C@@H](O)C1 (stereo partly specified) | > 10 µM | > 10 µM |
| > 50 µM | 873 µM | 252 µM | Not Active |  |  | OCCN1C[C@@H](O)C(O)(CCO)[C@@H](O)C1 (stereo partly specified) | > 10 µM | > 10 µM |
|  |  | 171 µM |  | 1850 µM |  | OCCN1C[C@H](O)[C@@H](O)[C@H](O)[C@H]1CO [MIGLITOL] |  |  |
